Laboratory results reported in ChEMBL document CHEMBL1154801, “Novel phosphoramidates with porphine and nitrogenous drug: one-pot synthesis and orientation to cancer cells” (Eur J Med Chem, 2010).

Legend:
Bel-7402 = experiment: Cytotoxicity against human Bel7402 cells after 48 hrs in the dark by MTT assay; format: functional, cell-based; settings: Bel-7402, 48 h
Procedure, shortened: (§1)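 Cells seeded at 5000 per well and left to attach overnight. Compounds were taken from 50 mM DMSO stocks and diluted to final concentrations of 2.5–100 μM. Cells were exposed for 48 h in the dark, then given MTT (5 mg/mL in PBS) for 3 h. Formazan was dissolved in DMSO and absorbance read at 570 nm. The 50% cell-death concentration (IC50) was determined.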

[1] = Cytotoxicity against human L02 cells after 48 hrs in the dark by MTT assay; format: cell-based; settings: l02, 48 h; procedure, shortened: as §1

## O=P(NCCCl)(NCCCl)Oc1ccc(-c2c3nc(c(-c4ccc(Cl)cc4)c4ccc([nH]4)c(-c4ccc(Cl)cc4)c4nc(c(-c5ccc(Cl)cc5)c5ccc2[nH]5)C=C4)C=C3)cc1
Bel-7402
  IC50: 20.3 µM
[1]
  Activity: Non-toxic

## COc1ccc(-c2c3nc(c(-c4ccc(OC)cc4)c4ccc([nH]4)c(-c4ccc(OP(=O)(NCCCl)NCCCl)cc4)c4nc(c(-c5ccc(OC)cc5)c5ccc2[nH]5)C=C4)C=C3)cc1
Bel-7402
  IC50: 17.3 µM
[1]
  Activity: Non-toxic

## Cc1ccc(-c2c3nc(c(-c4ccc(C)cc4)c4ccc([nH]4)c(-c4ccc(OP(=O)(NCCCl)NCCCl)cc4)c4nc(c(-c5ccc(C)cc5)c5ccc2[nH]5)C=C4)C=C3)cc1
Bel-7402
  IC50: 11.4 µM
[1]
  Activity: Non-toxic

## O=P(NCCCl)(NCCCl)Oc1ccc(-c2c3nc(c(-c4ccc(Br)cc4)c4ccc([nH]4)c(-c4ccc(Br)cc4)c4nc(c(-c5ccc(Br)cc5)c5ccc2[nH]5)C=C4)C=C3)cc1
Bel-7402
  IC50: 8.41 µM
[1]
  Activity: Non-toxic

## O=P(NCCCl)(NCCCl)Oc1ccc(-c2c3nc(c(-c4ccccc4)c4ccc([nH]4)c(-c4ccccc4)c4nc(c(-c5ccccc5)c5ccc2[nH]5)C=C4)C=C3)cc1
Bel-7402
  IC50: 14.4 µM
[1]
  Activity: Non-toxic

## O=Cc1ccc(OP(=O)(NCCCl)NCCCl)cc1
Bel-7402
  IC50: > 150 µM
[1]
  Activity: Toxic

## CC1=C(CCC(=O)O)c2cc3[nH]c(cc4nc(cc5[nH]c(cc1n2)c(C)c5C(C)O)C(C)=C4C(C)O)c(C)c3CCC(=O)O (stereo not drawn)
Bel-7402
  IC50: 8.93 µM
